Experimental data pooled from the literature.
Each line is one published result; the experiments were not run side by side.
Cruzipain: Cruzipain (Trypanosoma cruzi, UniProt P25779)
SLCO1B1: Solute carrier organic anion transporter family member 1B1 (SLCO1B1, Homo sapiens, UniProt Q9Y6L6)
LNPEP: Leucyl-cystinyl aminopeptidase (LNPEP, Homo sapiens, UniProt Q9UIQ6)
PBRM1 bromodomain: Protein polybromo-1, bromodomain (PBRM1, Homo sapiens, UniProt Q86U86)
CYP3A4: Cytochrome P450 3A4 (CYP3A4, Homo sapiens, UniProt P08684)
Kcna3: Potassium voltage-gated channel subfamily A member 3 (Kcna3, Mus musculus, UniProt P16390)
MMP13: Collagenase 3 (MMP13, Homo sapiens, UniProt P45452)
DSTYK: Dual serine/threonine and tyrosine protein kinase (DSTYK, Homo sapiens, UniProt Q6XUX3)
CHRM1: Muscarinic acetylcholine receptor M1 (CHRM1, Homo sapiens, UniProt P11229)

Compound | target | assay | system | setting | IC50
O=C(CNC(=O)c1ccccc1)OC(C(=O)Nc1cc(C(F)(F)F)ccc1Cl)c1ccccc1 (stereo not drawn) | Cruzipain | enzyme activity, inhibitor | – | – | 7 µM
Nc1ccccc1S(N)(=O)=O | SLCO1B1 | transporter uptake, inhibitor, fluorescence | CHO | 30 min, pH 7.4 | > 100 µM
C=CCOc1cccc2c1-c1c(c3c(n1C(C)C)CCCC3=O)C2=O | Casein kinase II subunit alpha' (CSNK2A2, Homo sapiens, UniProt P19784, C336S) | enzyme activity, inhibitor | – | – | 0.273 µM
CCOc1cc(CC(=O)N[C@@H](CC(C)C)c2ccccc2N2CCCCC2)ccc1C(=O)O | SLCO1B1 | transporter uptake, inhibitor, fluorescence | CHO | 30 min, pH 7.4 | 1.1 µM
O=S(=O)(Nc1cccc(-c2nnn[nH]2)c1)c1ccc(F)c(F)c1 | LNPEP | enzyme activity, inhibitor, fluorescence | – | – | 12.1 µM
CC[C@@H](C(=O)Nc1ccc(C(N)=O)c(F)c1)n1cc(OC)c(-c2cc(Cl)ccc2-n2cc(C(F)(F)F)nn2)cc1=O | Coagulation factor XII (F12, Homo sapiens, UniProt P00748) | enzyme activity, inhibitor | – | – | > 2 µM
COc1ccc(NC(=O)COC(=O)C(CC(C)C)N2C(=O)C3CC=CCC3C2=O)cc1Cl (stereo not drawn) | Cruzipain | enzyme activity, inhibitor, fluorescence | – | – | 0.9 µM
CCOc1ccc(C[C@@H](N)C(=O)N[C@@H](Cc2ccccc2)C(=O)NC2CCN(C(=N)N)CC2)cc1 | Coagulation factor XII, trypsin-like site (F12, Homo sapiens, UniProt P00748) | enzyme activity, inhibitor, fluorescence | – | – | > 10 µM
Cc1ncsc1-c1ccc(CNC(=O)[C@@H]2C[C@H](O)CN2C(=O)[C@@H](NC(=O)C2(F)CC2)C(C)(C)C)c(OCCOc2ccc(CN3CCN(c4cc(-c5ccccc5O)nnc4N)CC3)cc2)c1 | PBRM1 bromodomain | cell-free assay, TR-FRET | – | – | 0.51 µM
O=C(NCCN1CCCC1)c1cc(-c2ccc(CN3CCOCC3)cc2)nc2ccc(F)cc12 | CYP3A4 | enzyme activity, inhibitor | human, liver microsomes | – | > 100 µM
O=S(=O)(Nc1cccc(-c2nnn[nH]2)c1)c1c(F)cc(Br)cc1F | LNPEP | enzyme activity, inhibitor, fluorescence | – | – | 7.5 µM
CCCC[C@H](NC(=O)[C@H](C)c1c(C)[nH]c2ccc(O)cc12)c1ncc(-c2cc3ccccc3nc2OC)[nH]1 | Histone deacetylase 11 (HDAC11, Homo sapiens, UniProt Q96DB2) | enzyme activity, inhibitor | – | – | 0.1 µM
Nc1nc2ccc(OC(F)(F)F)cc2s1 | Kcna3 | ion current, inhibitor, patch clamp | – | – | 50 µM
O=S(=O)(Nc1cccc(-c2nnn[nH]2)c1)c1cc2ccccc2s1 | LNPEP | enzyme activity, inhibitor, fluorescence | – | – | 5.9 µM
Nc1nc(N)c2nc(CNc3ccc(C(=O)NCCc4ccccc4)cc3)cnc2n1 | CYP3A4 | enzyme activity, inhibitor, luciferase | – | – | 11.2 µM
CN(c1cccc(-c2nnn[nH]2)c1)S(=O)(=O)c1cc(Br)c(Cl)s1 | LNPEP | enzyme activity, inhibitor, fluorescence | – | – | 11.8 µM
CN1CCN(c2ccc(Nc3ncc4cc(C#N)c(=O)n(C5CCCC5)c4n3)cc2)CC1 | Calcium/calmodulin-dependent protein kinase type II subunit gamma (CAMK2G, Homo sapiens, UniProt Q13555) | enzyme activity, inhibitor | – | – | 3.87 µM
Cn1nc(C(=O)NCc2ccc(C(=O)O)cc2)cc1-c1ccc2[nH]c(-c3ccncn3)cc2c1 | MMP13 | enzyme activity, inhibitor, FRET | – | – | 0.00081 µM
Cc1cc(S(=O)(=O)Nc2cccc(-c3nnn[nH]3)c2)ccc1C(F)(F)F | LNPEP | enzyme activity, inhibitor, fluorescence | – | – | 2.3 µM
Cc1noc(-c2cc3cc(-c4nc(C(=O)NCc5ccccc5)[nH]c4C)ccc3[nH]2)n1 | MMP13 | enzyme activity, inhibitor, FRET | – | – | 0.0023 µM
CCn1ncc2c1-c1cnc(N)c(c1)O[C@H](C)c1cc(F)ccc1-c1nn(C)nc1C2 | DSTYK | enzyme activity, inhibitor, radiometric | – | – | 0.583 µM
CCOCc1nc(O)c(-c2nnc(Cc3ccc(Cl)cn3)o2)c(O)c1-c1c(OC)cccc1OC | 5-hydroxytryptamine receptor 4 (HTR4, Homo sapiens, UniProt Q13639) | ligand displacement, radioligand | – | – | > 30 µM
O=c1ccc2c(OCCCCOc3cccc(O)c3)c3ccoc3cc2o1 | Kcna3 | ion current, inhibitor, patch clamp | – | – | 0.139 µM

Compound | target | assay | system | setting | IC50
CCn1c(-c2nc3ccc(C(=O)N4CCCC(N)C4)cc3n2C)cc2ccccc21 (stereo not drawn) | CHRM1 | calcium signal, antagonist, fluorescence | – | – | > 15.8 µM
CC/C=C\C/C=C\C/C=C\C/C=C\C/C=C\CCCC(=O)O | DNA polymerase delta catalytic subunit (POLD1, Homo sapiens, UniProt P28340) | enzyme activity, inhibitor | – | – | 39.2 µM
Oc1ccc(/C=C/c2cc(O)cc(O)c2)cc1 | SLCO1B1 | transporter uptake, inhibitor, fluorescence | CHO | 30 min, pH 7.4 | 11.2 µM
O=S(=O)(Nc1cccc(-c2nnn[nH]2)c1)c1cc(Br)c(Cl)s1 | LNPEP | enzyme activity, inhibitor, fluorescence | – | – | 1.1 µM
NCc1ccc(Nc2ncc(F)c(Nc3ccccc3)n2)cc1 | Serine/threonine-protein kinase PAK 4 (PAK4, Homo sapiens, UniProt O96013) | enzyme activity, inhibitor | – | lysate | > 10 µM
CCC1CN(C(=O)NCC(F)(F)F)CC1c1nc(N)nc2[nH]ccc12 (stereo not drawn) | Tyrosine-protein kinase JAK1 (JAK1, Homo sapiens, UniProt P23458) | enzyme activity, inhibitor, ADP detection | – | – | 9.6 µM
O=C(O)c1cccnc1Nc1cccc(C(F)(F)F)c1 | SLCO1B1 | transporter uptake, inhibitor, fluorescence | CHO | 30 min, pH 7.4 | 3.7 µM
Cc1noc(-c2cc3cc(-c4nc(C(=O)NCc5ccccn5)[nH]c4C)ccc3[nH]2)n1 | MMP13 | enzyme activity, inhibitor, FRET | – | – | 0.0031 µM
C[N+]1(C)CCC(OC(=O)C(c2ccccc2)c2ccccc2)CC1 | CHRM1 | ligand displacement, radioligand | – | – | 0.00527 µM
NC(=O)c1ccc[n+]([C@@H]2O[C@H](COP(=O)([O-])OP(=O)(O)OC[C@H]3O[C@@H](n4cnc5c(N)ncnc54)[C@H](O)[C@@H]3O)[C@@H](O)[C@H]2O)c1 | Protein mono-ADP-ribosyltransferase PARP8 (Homo sapiens, UniProt Q8N3A8) | enzyme activity, inhibitor | – | – | 377 µM
O=C(O[C@H]1[C@@H]2C=CO[C@@H](O[C@@H]3O[C@H](CO)[C@@H](O)[C@H](O)[C@H]3O)[C@@H]2[C@@]2(CO)O[C@@H]12)c1ccc(O)cc1 | SLCO1B1 | transporter uptake, inhibitor, radiometric | HEK293 | 10 min | 200 µM
Cc1ncsc1-c1ccc(CNC(=O)[C@@H]2C[C@H](O)CN2C(=O)[C@@H](NC(=O)C2(F)CC2)C(C)(C)C)c(OCCc2ccc(CN3CCN(c4cc(-c5ccccc5O)nnc4N)CC3)cc2)c1 | PBRM1 bromodomain | cell-free assay, TR-FRET | – | – | 1.1 µM
c1ccc(/C(=N\Nc2nc3ccccc3s2)c2ccccn2)cc1 | E3 ubiquitin-protein ligase Mdm2 (MDM2, Homo sapiens, UniProt Q00987) | protein-protein interaction, inhibitor | – | – | 13 µM
O=S(=O)(Nc1cccc(-c2nnn[nH]2)c1)c1ccc(Cl)c2nonc12 | LNPEP | enzyme activity, inhibitor, fluorescence | – | – | 0.4 µM
CCOC(=O)[C@H](CCc1ccccc1)N[C@@H](C)C(=O)N1[C@H](C(=O)O)C[C@@H]2CCC[C@@H]21 | SLCO1B1 | transporter uptake, inhibitor, fluorescence | CHO | 30 min, pH 7.4 | 4 µM
CC(C)C[C@H](NC(=O)[C@H]1O[C@@H]1C(=O)O)C(=O)NCCCCN=C(N)N | Papain (Carica papaya, UniProt P00784) | enzyme activity, inhibitor | – | – | 0.00015 µM
Cn1cc(-c2cc3cc(-c4cc(C(=O)NCc5ccc(C(=O)O)cc5)nn4C)ccc3[nH]2)cn1 | MMP13 | enzyme activity, inhibitor, FRET | – | – | 0.0016 µM
O=S(=O)(Nc1cccc(-c2nnn[nH]2)c1)c1cc(C(F)(F)F)cc(C(F)(F)F)c1 | LNPEP | enzyme activity, inhibitor, fluorescence | – | – | 4.1 µM
Cc1noc(-c2cc3cc(-c4nc(C(=O)NCc5ccc(=O)[nH]c5)[nH]c4C)ccc3[nH]2)n1 | MMP13 | enzyme activity, inhibitor, FRET | – | – | 0.00033 µM
CC(C)C(NC(=O)c1ccco1)C(=O)NCC(c1ccco1)N1CCCCC1 (stereo not drawn) | Cruzipain | enzyme activity, inhibitor | – | – | 14 µM
Cc1noc(-c2cc3cc(-c4nc(C(N)=O)[nH]c4C)ccc3[nH]2)n1 | MMP13 | enzyme activity, inhibitor, FRET | – | – | 0.016 µM
CN(C)CC#Cc1ccc2[nH]c3c(c2c1)-c1nc(N)ncc1CCC3 | DSTYK | enzyme activity, inhibitor, radiometric | – | – | > 10 µM
